Experiments:
Mus musculus [1] = assay: Antiobesity activity in B6.V/J ob/ob mouse assessed as change in heart weight at 5 mg/kg, po bid measured after 14 days (reference value: 0.150 +/- 0.003 g); assay type: functional
[2] = AUClast in Sprague-Dawley rat at 10 mg/kg, iv; assay type: ADME, organism-based; design: time 0 - last, dose 10 mg/kg, route intravenous; conditions: plasma
Mus musculus [3] = assay: Antiobesity activity in B6.V/J ob/ob mouse assessed as change in spleen weight at 5 mg/kg, po bid measured after 14 days (reference value: 0.097 +/- 0.052 g); assay type: functional
Homo sapiens = species on record: Homo sapiens; assay: Selectivity ratio of IC50 for human recombinant 5HT-2B receptor to IC50 for human recombinant 5HT-2A receptor
[4] = AUC (0 to infinity) in Sprague-Dawley rat at 10 mg/kg, iv; assay type: ADME, organism-based; design: time infinity, dose 10 mg/kg, route intravenous; conditions: plasma
Mus musculus [5] = assay: Antiobesity activity in B6.V/J ob/ob mouse assessed as change in lung weight at 25 mg/kg, po bid measured after 14 days (reference value: 0.143 +/- 0.013 g); assay type: functional
[6] = molecular target: T1, 5-hydroxytryptamine receptor 2C (Homo sapiens, UniProt P28335); assay: Displacement of [3H]-mesulergine from human recombinant 5HT-2C receptor expressed in CHOK1 cell membranes after 30 mins; design: species or system CHO-K1
T1 sequence (P28335 whole entry): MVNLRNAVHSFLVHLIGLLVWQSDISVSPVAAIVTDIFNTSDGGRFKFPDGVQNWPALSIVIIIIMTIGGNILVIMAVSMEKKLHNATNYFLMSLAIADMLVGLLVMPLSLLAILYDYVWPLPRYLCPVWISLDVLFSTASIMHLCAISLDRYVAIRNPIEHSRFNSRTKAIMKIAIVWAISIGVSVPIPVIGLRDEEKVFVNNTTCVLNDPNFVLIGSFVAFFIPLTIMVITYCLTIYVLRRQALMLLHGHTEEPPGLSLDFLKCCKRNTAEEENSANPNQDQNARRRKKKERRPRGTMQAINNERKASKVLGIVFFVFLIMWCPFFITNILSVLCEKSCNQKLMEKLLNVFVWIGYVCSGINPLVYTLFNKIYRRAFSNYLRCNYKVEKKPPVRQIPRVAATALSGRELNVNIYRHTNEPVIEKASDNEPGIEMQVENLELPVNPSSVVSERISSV
How it was run: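 Frozen CHO-K1 membranes expressing recombinant human 5-HT2C incubated with 1 nM [3H]mesulergine in 50 mM Tris-HCl pH 7.4 containing 0.1% ascorbic acid and pargyline. Mianserin defined nonspecific binding.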

Mus musculus [7] = assay: Antiobesity activity in B6.V/J ob/ob mouse assessed as change in brain weight at 5 mg/kg, po bid measured after 14 days (reference value: 0.340 +/- 0.017 g); assay type: functional
Mus musculus [8] = assay: Antiobesity activity in B6.V/J ob/ob mouse assessed as change in thymus weight at 25 mg/kg, po bid measured after 14 days (reference value: 0.029 +/- 0.006 g); assay type: functional
[9] = Mean residence time in Sprague-Dawley rat at 10 mg/kg, iv; assay type: ADME, organism-based; design: dose 10 mg/kg, route intravenous; conditions: in vivo
How it was run: (§1)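 Rats fasted 12 h, then dosed orally by gavage or by bolus tail-vein injection at 2 ml/kg. Compound given as a 5 mg/ml solution in N-methyl-2-pyrrolidone/Tween 80/water (1:2:7). Samples taken at various times (n = 5) and stored at −70 °C. Plasma deproteinized with acetonitrile containing carbamazepine internal standard, then quantified by LC-MS/MS.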

[10] = Clearance in Sprague-Dawley rat at 10 mg/kg, iv; assay type: ADME, organism-based; design: dose 10 mg/kg, route intravenous; conditions: in vivo; how it was run: as §1
Mus musculus [11] = assay: Antiobesity activity in B6.V/J ob/ob mouse assessed as change in liver weight at 25 mg/kg, po bid measured after 14 days (reference value: 3.396 +/- 0.162 g); assay type: functional
Mus musculus [12] = assay: Antiobesity activity in B6.V/J ob/ob mouse assessed as change in gonadal adipose tissue weight at 25 mg/kg, po bid measured after 14 days (reference value: 3.599 +/- 0.155 g); assay type: functional
Mus musculus [13] = assay: Antiobesity activity in B6.V/J ob/ob mouse assessed as inhibition of body weight gain at 25 mg/kg, po bid measured after 14 days relative to vehicle-treated control; assay type: functional; conditions: 336 h
[14] = Ratio of drug level from brain to plasma in Sprague-Dawley rat at 10 mg/kg, iv measured at 2 hrs; assay type: ADME, organism-based; design: dose 10 mg/kg, route intravenous; conditions: read-out: BPR; how it was run: as §1
Mus musculus [15] = assay: Antiobesity activity in B6.V/J ob/ob mouse assessed as change in thymus weight at 5 mg/kg, po bid measured after 14 days (reference value: 0.029 +/- 0.006 g); assay type: functional
Mus musculus [16] = assay: Antiobesity activity in B6.V/J ob/ob mouse assessed as change in heart weight at 25 mg/kg, po bid measured after 14 days (reference value: 0.150 +/- 0.003 g); assay type: functional
Mus musculus [17] = assay: Antiobesity activity in B6.V/J ob/ob mouse assessed as change in kidney weight at 25 mg/kg, po bid measured after 14 days (reference value: 0.339 +/- 0.009 g); assay type: functional
[18] = molecular target: 5-hydroxytryptamine receptor 6 (Homo sapiens, UniProt P50406); assay: Displacement of [3H]-LSD from human recombinant 5HT-6 receptor expressed in CHOK1 cell membranes after 60 mins; design: species or system CHO-K1
Chain of 5-hydroxytryptamine receptor 6 (P50406 whole entry): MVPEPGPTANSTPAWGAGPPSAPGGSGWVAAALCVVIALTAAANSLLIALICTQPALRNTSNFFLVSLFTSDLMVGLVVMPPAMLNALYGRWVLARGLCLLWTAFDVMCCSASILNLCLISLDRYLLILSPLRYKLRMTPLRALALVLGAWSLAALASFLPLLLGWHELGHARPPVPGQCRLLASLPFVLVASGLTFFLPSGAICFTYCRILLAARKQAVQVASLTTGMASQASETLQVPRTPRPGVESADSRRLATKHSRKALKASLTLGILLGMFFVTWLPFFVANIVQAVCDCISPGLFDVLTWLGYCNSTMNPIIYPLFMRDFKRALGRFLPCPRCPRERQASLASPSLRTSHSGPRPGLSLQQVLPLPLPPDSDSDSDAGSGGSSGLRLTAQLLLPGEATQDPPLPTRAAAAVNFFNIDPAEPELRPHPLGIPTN
How it was run: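 CHO-K1 membranes expressing human 5-HT6 incubated with 1 nM [3H]LSD for 60 min at 27 °C in 50 mM Tris-HCl pH 7.4 containing 4 mM CaCl2 and 0.1% ascorbic acid. Terminated by filtration on glass-fiber filters presoaked in 0.5% PEI. Methiothepin defined nonspecific binding.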

Mus musculus [19] = assay: Antiobesity activity in B6.V/J ob/ob mouse assessed as change in brain weight at 50 mg/kg, po bid measured after 14 days (reference value: 0.340 +/- 0.017 g); assay type: functional
[20] = Tmax in Sprague-Dawley rat at 10 mg/kg, po; assay type: ADME, organism-based; design: dose 10 mg/kg, route oral; conditions: in vivo; how it was run: as §1
[21] = molecular target: 5-hydroxytryptamine receptor 2B (Homo sapiens, UniProt P41595); assay: Displacement of […] from human recombinant 5HT-2B receptor
Chain of 5-hydroxytryptamine receptor 2B (P41595 whole entry): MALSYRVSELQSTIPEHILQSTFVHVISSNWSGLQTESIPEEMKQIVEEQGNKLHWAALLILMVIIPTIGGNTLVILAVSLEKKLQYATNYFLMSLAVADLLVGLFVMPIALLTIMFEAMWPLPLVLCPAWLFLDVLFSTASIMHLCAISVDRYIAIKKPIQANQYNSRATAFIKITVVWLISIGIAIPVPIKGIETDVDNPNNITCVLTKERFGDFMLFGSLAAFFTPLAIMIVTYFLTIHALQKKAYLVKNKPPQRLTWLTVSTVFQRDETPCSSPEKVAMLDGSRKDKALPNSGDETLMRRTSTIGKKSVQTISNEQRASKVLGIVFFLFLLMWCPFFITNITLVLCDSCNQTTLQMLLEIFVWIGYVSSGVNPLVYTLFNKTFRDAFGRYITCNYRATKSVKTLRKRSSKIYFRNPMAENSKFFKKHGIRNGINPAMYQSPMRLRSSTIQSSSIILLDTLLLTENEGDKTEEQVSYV

Mus musculus [22] = assay: Antiobesity activity in C57BL/6 mouse assessed as inhibition of body weight gain at 50 mg/kg, ip measured after 2 to 12 hrs relative to vehicle-treated control; assay type: functional; conditions: C57BL/6, ip, route intraperitoneal
Mus musculus [23] = assay: Antiobesity activity in B6.V/J ob/ob mouse assessed as change in lung weight at 5 mg/kg, po bid measured after 14 days (reference value: 0.143 +/- 0.013 g); assay type: functional
Mus musculus [24] = assay: Antiobesity activity in B6.V/J ob/ob mouse assessed as change in liver weight at 50 mg/kg, po bid measured after 14 days (reference value: 3.396 +/- 0.162 g); assay type: functional
Mus musculus [25] = assay: Antiobesity activity in B6.V/J ob/ob mouse assessed as […] at 25 mg/kg, ip measured after 12 hrs relative to vehicle-treated control; assay type: functional; conditions: route intraperitoneal

Cl.Clc1cccc(Nc2nc(Cc3ccccc3)nc3c2CCNCC3)c1
Activity (Mus musculus [1]): 0.163 g | AUC(0-t) [2]: 1730 ng·h/mL | Activity (Mus musculus [3]): 0.057 g | Ratio IC50 (Homo sapiens): 4.2 | AUC(0-inf) [4]: 1910 ng·h/mL | Activity (Mus musculus [5]): 0.154 g | IC50 [6]: 2.3 nM | Activity (Mus musculus [7]): 0.344 g | Activity (Mus musculus [8]): 0.034 g | MRT [9]: 1.88 h | clearance [10]: 97.2 mL/min/kg | Activity (Mus musculus [11]): 3.173 g | Activity (Mus musculus [12]): 3.127 g | inhibition in vivo at 25 mg/kg (Mus musculus [13]): 32.7% | Kp at 2 h [14]: 9.33 | Activity (Mus musculus [15]): 0.033 g | Activity (Mus musculus [16]): 0.143 g | Activity (Mus musculus [17]): 0.329 g | IC50 [18]: 21.8 nM | Activity (Mus musculus [19]): 0.36 g | Tmax [20]: 3.5 h | IC50 [21]: 32 nM | inhibition in vivo at 50 mg/kg (Mus musculus [22]): 84.8% | Activity (Mus musculus [23]): 0.124 g | Activity (Mus musculus [24]): 3.87 g | inhibition in vivo at 25 mg/kg (Mus musculus [25]): 51.1%

Source: ChEMBL document CHEMBL2390866, “Novel pyrimidoazepine analogs as serotonin 5-HT(2A) and 5-HT(2C) receptor ligands for the treatment of obesity” (Eur J Med Chem, 2013)
